Source: PubChem BioAssay (SRMLSC)
The entries come from a sample that favours hits as a whole.
HCT116 PTEN-null – suppresses growth of cells with PTEN deletion; HCT116 PTEN-null viability, CellTiter-Glo, 60 h; active compounds read low; viability, % at 10 µM; 140,000 compounds, 1.2% hits;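 active = viability at or below a set limit, 4 SD under the median of all tested compounds, cut at about 3.7% in these data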;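 note: PTEN knockout HCT116 line with beta catenin targeted HCT116 as companion control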
HCT116 bCat-KO – beta-catenin-lacking colon tumor cell growth suppression. HCT116 beta-catenin knockout viability, CellTiter-Glo, 60 h; active compounds read low. viability, % at 10 µM. 140,000 compounds, 1.5% hits;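 active = viability at or under a set limit, the compound median less 4 SD, cut at about 6% in these data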
HUVEC inhibit – blocks proliferation of human endothelial cells; 86,000 compounds, 1.1% hits; AID 648; viability, % at 10 µM (by protocol); HUVEC proliferation, CellTiter-Glo luminescence, 72 h; active compounds read low;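 active = viability at or below 30%; inactive = viability above 30%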
H69AR inhibit – growth inhibitors of human H69AR lung tumor cells; viability, % at 10 µM; H69AR lung tumor viability, ATP luminescence, 72 h; active compounds read low; 85,000 compounds, 6% hits;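 active = viability at or below 40%; inactive = viability above 40%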;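 note: multidrug resistant small cell line overexpressing MRP-1 efflux transporter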
Fibroblast inh – blocks proliferation of human lung fibroblasts; viability, % at 10 µM; LL 47 human lung fibroblast viability, ATP luminescence; active compounds read low; 85,000 compounds, 1.1% hits;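 active = viability at or below 50% in the single dose screen; inactive = viability above 50%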;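 note: compound exposure lasted 72 h before the ATP readout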
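material = human LL 47 lung fibroblast cells | dosing = compounds added from tenfold dosing solution, 0.1% DMSO final | timing = overnight cell rest, 72 h compound treatment at 37 °C | measured by = CellTiter-Glo luminescence measuring cellular ATP | evaluation = % viability versus median cells-only luminescence | control set = cell-only wells, no compound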
Numbers stand for hits; – = inactive; · = no result given.

SMILES	HCT116 PTEN-null	HCT116 bCat-KO	HUVEC inhibit	H69AR inhibit	Fibroblast inh
Cc1ccccc1N1C(=O)C(Oc2ccc(Cl)cc2)C1CNC(C)(C)C (stereo not drawn)	–	–	·	·	·
CCOc1ccc(C2Nc3cccc4cccc(c34)N2)cc1OC	–	–	–	–	–
COc1ccc(-n2nnnc2-c2ccccc2)cc1	–	–	–	20	–
C=CCN=C(NC#N)SCC(=O)c1cccc(OC)c1	–	–	–	35	–
Cc1cc(C(=O)OCC(=O)Nc2ccccc2[N+](=O)[O-])c2ccccc2n1	–	–	·	·	·
Cc1ccc(C(C)C)c(OCC(=O)Nc2ccccc2N2CCN(C)CC2)c1	–	–	–	35	–
Oc1ccc(N=C/C=C/c2ccc(Br)cc2)cc1-c1nc2ccccc2s1	–	–	·	·	·
O=C(NCC1OCCc2ccccc21)c1ccc(NC(=O)c2cccc(Br)c2)cc1 (stereo not drawn)	–	–	·	·	·
N#CCCN(C(=O)COC(=O)c1ccc(S(=O)(=O)Nc2ccccc2)cc1)c1ccccc1	–	–	·	·	·
COc1cccc2cc(C(N)=O)/c(=N/NC(=O)COc3ccc(Cl)cc3)oc12	–	–	·	·	·
CCCCn1nc(C(=O)Oc2ccc3c(C)cc(=O)oc3c2)c2ccccc2c1=O	–	–	·	·	·
COC(=O)CCC(=O)NC(=S)Nc1cc(Cl)ccc1Cl	–	–	·	·	·
COc1cc2c(cc1OC)C1(Nc3c-2c(Cc2ccccc2)nn3-c2ccccc2)C(=O)Nc2ccccc21 (stereo not drawn)	–	–	–	26	–
CC(C)c1ccc(/C=N/NC(=O)c2nnn(-c3nonc3N)c2CSC2=NCCS2)cc1	–	–	·	·	·
Cc1ccc(Cl)cc1N1CCN(C(=O)c2cc3c(=O)[nH]c4ccccc4c3n2C)CC1	–	5.6	·	·	·
O=C(NCc1cccc(F)c1)c1noc2c1CCCC2	–	–	–	40	–
COC(=O)c1ccc2nc(Nc3nc4ccc(F)cc4s3)sc2c1	–	–	·	·	·
Cc1cccc(NC(=O)CCNC(=O)c2ccco2)c1	–	–	·	·	·
CCOC(=O)c1c(-c2ccc(C)o2)csc1NC(=O)CSc1nncs1	–	–	–	31	–
Cc1ccc(C2C(C#N)=C(N)Oc3c2sc2ccccc32)o1 (stereo not drawn)	–	–	–	13	–
O=c1c(Cl)c(Nc2cccc(Cl)c2)cnn1-c1nc2ccccc2s1	–	–	·	·	·
CCN(CC)c1ccc(NC(=O)C2=CCN(S(=O)(=O)c3ccc(F)cc3)CC2)c(C)c1	–	–	·	·	·
CCC(C)Nc1c2c(nc3c(-c4ccccc4)c(C)nn13)CCC2 (stereo not drawn)	–	–	–	30	–
CC(C)(C)c1csc(NC(=O)c2ccc(Cl)s2)n1	–	–	–	–	–
CC(Cl)C(=O)Nc1ccccc1C#N (stereo not drawn)	–	–	·	·	·
SMILES	HCT116 PTEN-null	HCT116 bCat-KO	HUVEC inhibit	H69AR inhibit	Fibroblast inh
Cc1ccc(C(=O)NCC(=O)NCC(=O)OCC(=O)c2cccs2)cc1	–	–	·	·	·
NNC(=O)[C@H]1C[C@@H]1c1ccccc1	–	–	·	·	·
O=C(N/N=C/c1ccc([N+](=O)[O-])s1)C(O)c1ccccc1 (stereo not drawn)	1.0	0.8	·	·	·
CCOC(=O)c1ccc(N=Cc2nc(-c3ccccc3)oc2OC(C)=O)cc1	–	–	–	19	–
COc1ccccc1N(C(=O)c1cncc(Br)c1)c1nc(-c2ccc(C)cc2)cs1	–	–	·	·	·
CC(C)c1ccc2c(c1)C1(NN=C(c3ccccc3)S1)C(=O)N2 (stereo not drawn)	–	4.5	3.4	18	43
O=C(CC1c2ccccc2Oc2ccccc21)N1CCN(c2ccccn2)CC1	–	–	–	38	–
Cc1ccc(NCC(=O)NNC2=NCCC2)c(C)c1	–	–	·	·	·
O=C(Oc1cccc2cccnc12)c1ccc(Br)o1	–	–	–	–	–
CCN(CC)S(=O)(=O)c1cc(C(=O)OCC(=O)Nc2cccc(Br)c2)ccc1F	–	–	·	·	·
CN(C)C=Nc1ncc2c3ccccc3n(CCN(C)C)c2c1C#N	–	–	–	–	–
CCn1c(=N)n(CC(=O)c2cccc([N+](=O)[O-])c2)c2ccccc21	–	–	·	·	·
COc1ccc(-n2c(SCCC#N)nnc2-c2cc(Cl)ccc2OC)cc1Cl	–	–	–	24	–
Cc1ccc(Cl)cc1NC(=O)c1cnn2c1NC(c1ccco1)CC2C(F)(F)F (stereo not drawn)	–	–	–	–	–
CCOC(=O)N1CCC(Nc2cc(C)nc3c(-c4ccccc4OC)c(C)nn23)CC1	–	–	–	37	–
COc1ccccc1N1CCN(C2CCN(S(=O)(=O)c3ccc4ccccc4c3)CC2)CC1	–	–	–	–	–
Cc1cc(C)c2c(=O)n(CC(=O)NCCCN3CCN(c4ccccc4F)CC3)sc2n1	1.8	1.7	–	0.4	28
COc1ccc(-c2cn3c(C)c(C(=O)N4CCc5ccccc5C4)sc3n2)cc1	·	·	–	21.9	–
COc1ccc(F)cc1S(=O)(=O)NC1CCCC1	–	–	–	–	–
CC(=O)c1c(C)oc2ccc(N(C(C)=O)S(=O)(=O)c3ccc(Cl)c([N+](=O)[O-])c3)cc12	–	–	·	·	·
CCOC(CNC(=O)c1cccn2c(=O)c3cc(Cl)ccc3nc12)OCC	–	–	–	38	–
Cc1ccc(-c2nc3cnccn3c2Nc2ccc3c(c2)OCO3)cc1	–	–	–	25	–
Fc1ccc(Nc2nc(N3CCOCC3)c3ccccc3n2)cc1	·	·	–	35	–
CC1CC(C)CN(CCOc2ccc(Br)cc2)C1 (stereo not drawn)	–	–	·	·	·
Cc1sc2nc(CSc3nc4ccccc4c(=O)n3CCCN3CCOCC3)[nH]c(=O)c2c1C	–	–	–	9.8	–
SMILES	HCT116 PTEN-null	HCT116 bCat-KO	HUVEC inhibit	H69AR inhibit	Fibroblast inh
C=CCSc1nnc(NC(=O)c2cccc(S(=O)(=O)N3CCOCC3)c2)s1	–	–	–	–	–
CCCCN1C(=O)C(NC(C)=O)c2cc(Br)ccc21 (stereo not drawn)	–	–	–	24	–
N#Cc1ccc(N=c2ssnc2Cl)cc1	–	–	–	2.6	–
CCOc1ccc(NC(=O)c2ccncc2)cc1	–	–	–	–	–
COc1ccc(-n2nc(C(=O)Nc3nc4ccc(OC)cc4s3)c3ccccc3c2=O)cc1	–	–	·	·	·
COC(=O)CSC1=NS(=O)(=O)c2ccccc21	–	–	–	37.1	–
Cc1cc(N2CCN(c3ccc([N+](=O)[O-])c4cccnc34)CC2)c2ccccc2n1	–	3.5	·	·	·
CCOc1ccccc1Nc1nc(-c2sc(NC(=O)c3cccc(Cl)c3)nc2C)cs1	–	5.1	·	·	·
CCc1nn(-c2cc(Cl)ccc2OC)c2c1C(=O)CCC2	–	–	–	22	–
N#Cc1ccc(-c2ccc(OCC(=O)NCC(=O)Nc3ccc(F)c(F)c3F)cc2)cc1	–	–	·	·	·
COc1ccccc1OCCN1CSC(=S)N(C)C1	–	4.0	·	·	·
O=C(Nc1nc(NC(=O)c2ccco2)n(-c2ccccc2)n1)c1ccccc1	–	–	–	1.4	35
